Experimental data from ChEMBL document CHEMBL4513216, “Probing the Open Global Health Chemical Diversity Library for Multistage-Active Starting Points for Next-Generation Antimalarials” (ACS Infect Dis, 2020).

Assay: Toxicity liver stage against HepG2, at 10uM
Assay type: cell-based
Parameters: test concentration 10 uM, cell line HepG2-A16-CD81EGFP
Conditions: human, HepG2-A16-CD81EGFP cells; read-out: INHIBITION
In short: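 Uninfected HepG2-A16-CD81EGFP cells, 3 × 10^3 per well, 1536-well, plated on prespotted compound at 10 μM final, parasite-free screening media added to match infected plates; puromycin 10 μM positive, DMSO 0.5% negative; run in parallel with 48 h PbLuc assay at 37 °C, 5% CO2; viability by CellTiter-Glo luminescence, normalized to controls.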

| Compound | cytotoxicity at 10 µM [%] |
| --- | --- |
| CC(C)(C)n1ncc2c(=O)n(CC(=O)NCc3ccco3)cnc21 | -1.6 |
| CC(C)N1CC[C@H](c2nnc(Cc3c[nH]c4ccccc34)o2)C1 | -9.04 |
| O[C@@H]1C[C@@H](c2nc(-c3ccc(OC(F)(F)F)cc3)no2)N(CC2CC2)C1 | 1.32 |
| CC(=O)N1CC[C@H]2CC(=O)N(C3CCCCC3)CC[C@H]2C1 | 0.325 |
| CN1C(=O)CO[C@H]2CN(C(=O)Nc3ccc(F)cc3)C[C@H]21 | -2.22 |
| CNc1oc(-c2ccc(S(=O)(=O)N(C)C)o2)nc1C#N | -5.96 |
| CCN(c1ccsc1C(=O)N1CCSCC1)S(=O)(=O)c1ccccc1 | 8.24 |
| O=C(Cc1c(F)cccc1Cl)Nc1cc(N2CCCC2)ncn1 | -2.85 |
| CC1NC(=O)COC12CCN(C(=O)Cc1ccsc1)CC2 (centres undefined) | -5.73 |
| CN(C)C(=O)N1C[C@@H](C(=O)NCc2ccco2)C[C@H]2OCC[C@H]21 | 2.57 |
| CC(=O)N1[C@H](Cn2cncn2)C[C@@H]2CN(C(=O)NC3CC3)CC[C@@H]21 | -5.16 |
| CN1CCN(Cc2cn3c(n2)CN(C(=O)N2CCCC2)CC3)CC1 | 3.23 |
| NC(=O)N1CC[C@@H]2O[C@H](COCC(=O)N3CCCC3)CC[C@@H]21 | -1.49 |
| O=C(c1ccn(COc2ccc(F)cc2)n1)N1CCCC1 | 6.25 |
| CN(C)C(=O)c1ccn(COc2ccccc2Cl)n1 | 6.91 |
| COc1cccc(-c2cnc(C3CCNCC3)cn2)c1 | -30.4 |
| CCc1nnc(Nc2cccc(C3CCN(C(C)=O)CC3)n2)s1 | 0.579 |
| CN(CC(=O)Nc1cc(C(F)(F)F)c[nH]c1=O)Cc1ccccc1 | 12 |
| Cc1n[nH]c(-c2ccc(NC(=O)C(C)N3CCN(C)CC3)cc2)n1 (centres undefined) | 6.03 |
| CC(C)(C)OC(=O)N(CCNS(=O)(=O)N1CCOCC1)C1CC1 | -4.43 |
| CCOc1cccc(COC(=O)c2cc(C)on2)n1 | -5.08 |
| CC(C)OCCCNC(=O)CN1CCN(c2nccs2)C(C)C1 (centres undefined) | 1.4 |

| Compound | cytotoxicity at 10 µM [%] |
| --- | --- |
| Cc1occc1C(=O)N1CCCN(Cc2ncc(Cl)n2C)CC1 | -1.25 |
| CC(C)c1cc(C(=O)N2CCc3ccccc3C2C(=O)O)nn1C (centres undefined) | -2.53 |
| CN(CC(N)=O)CC1(c2ccc(Br)cc2)CC1 | 2.17 |
| COc1ccc(CNC(=O)CCn2cc(C)cn2)cc1C | -4.27 |
| Cc1nn(-c2ccccc2)c(C)c1CNC(=O)NC1CC(=O)N(C)C1 (centres undefined) | -2.17 |
| CN1CCN(C2CCN(Cc3ccc(Cl)s3)CC2)C1=O | 11.2 |
| CS(=O)(=O)NCC1CCCCN1Cc1ccccc1C#N (centres undefined) | -11.5 |
| COC(=O)N1CCCC(NC(=O)NCc2ccc(C)nc2)C1 (centres undefined) | -4.73 |
| Cc1ccc(C(=O)N(Cc2ccccc2F)C2CC2)c(=O)[nH]1 | 0.846 |
| Cc1nc(CNC2CCc3ncnn3C2)oc1C (centres undefined) | -3.86 |
| CC(SCC(=O)NC(N)=O)c1ccc(Cl)cc1 (centres undefined) | 4.86 |
| COC(=O)c1ccc(F)c(Cn2nc(C)cc2C)c1 | 4.11 |
| CCN(CC(=O)N(C)C)C(=O)c1nc(C)n(-c2ccccc2Cl)n1 | 7.3 |
| Cc1cc(NC(=O)N2CCCC2CN2CCOCC2)nn1C (centres undefined) | 1.63 |
| COc1ncnc(N)c1CNCC(C)Oc1ccccc1Cl (centres undefined) | 0.732 |
| COCCS(=O)(=O)Nc1ccc(-n2nccc2C(F)(F)F)cc1 | 1.26 |
| CN(Cc1ccncc1)C(=O)c1ccc2c(c1O)OC(C)(C)C2 | 1.95 |
| N#CCCN(Cc1ccccn1)C(=O)Nc1cccc(F)c1 | 3.43 |
| Nc1nccnc1C(=O)N(Cc1ccccc1O)CC1CCCO1 (centres undefined) | -4.45 |
| Cc1nnc(CN(C)C(=O)C(CC(C)C)N2CCCCC2=O)n1C (centres undefined) | -1.88 |
| COCCC(Cc1cccc(Br)c1)C(=O)N(C)C (centres undefined) | 13 |
| Cc1cc(-c2noc(C3CCS(=O)(=O)C3)n2)ccc1F (centres undefined) | 8.22 |

| Compound | cytotoxicity at 10 µM [%] |
| --- | --- |
| O=C1CCc2cc(C(=O)NCc3ccc(Cl)s3)ccc2N1 | 3.65 |
| OC(COCc1cccs1)Cn1cc(Br)cn1 (centres undefined) | 1.91 |
| Cc1noc(C)c1Cn1cc(I)cc(C)c1=O | 4.92 |
| Cc1ccc(N(C)CC(O)COCc2ccccc2F)c(C)c1 (centres undefined) | 18 |
| COc1ccc(S(=O)(=O)Cc2noc(CC(C)C)n2)cc1 | 5.52 |
| c1csc(N2CCCN(c3nccn4cnnc34)CC2)n1 | -5.05 |
| CN(CCc1ccncc1)c1cnn(C)c(=O)c1Br | -5.44 |
| CCN(Cc1ccc(Cl)s1)S(=O)(=O)CC | -1.11 |
| Cn1nc(C(=O)NCc2cccc(Cn3ccnc3)c2)ccc1=O | 8.53 |
| COc1ccc(CN(C)c2ncc(S(N)(=O)=O)s2)c(OC)c1 | -2.03 |
| CN(Cc1ccccc1F)C(=O)Cn1cc(NC(=O)C(C)(C)C)cn1 | 5.23 |
| CC(C)C(C)NC(=O)Nc1ccccc1CN1CCOCC1 (centres undefined) | 0.795 |
| CN(C)C(=O)N1CCN(Cc2nnc(C(C)(C)C)o2)CC1 | 0.278 |
| CCC(=O)Nc1ccc(C(C)NC(=O)COCCOC)cc1 (centres undefined) | -7.71 |
| CC(=O)NCc1nc(CCOc2ccc(Cl)cc2)no1 | -145 |
| COCC(O)CNC(=O)c1coc(COc2cccc(F)c2)n1 (centres undefined) | -139 |
| CC(=O)Cc1c(C)nn(-c2cncc(C(N)=O)c2)c1C | -17.5 |
| c1ccc2c(c1)ccn2CCCNC1CCOC2(CCOCC2)C1 (centres undefined) | -7.04 |
| Cn1cc(-c2cc(C(=O)N3CCOCC3)c3ccc(F)cc3n2)cn1 | 1.5 |
| Cc1cccc(Cn2nc(C3CCNCC3)n(-c3ccccc3)c2=O)c1 | -4.68 |
| CCN1CCC(CC(=O)NCC(O)c2cccc(OC)c2)CC1 (centres undefined) | -6.87 |
| Cc1cccc(C)c1OC1CN(C(=O)C2CCN(C(=O)N(C)C)CC2)C1 | 2.69 |

| Compound | cytotoxicity at 10 µM [%] |
| --- | --- |
| O=C(C1CCC1)N1CCN(Cc2ccccc2F)[C@H]2CS(=O)(=O)C[C@H]21 | 0.15 |
| O=C(Cc1c[nH]c(=O)[nH]c1=O)N1CCCCC1CCc1ccccc1 (centres undefined) | -9.05 |
| CCc1ccccc1OCCN1CC[C@@]2(O)CCNC[C@H]2C1 | -160 |
| CNc1cc(C)nc(-c2cc(NCCO)nc3[nH]ccc23)n1 | 5.85 |
| COCCn1cncc1-c1nc2c([nH]1)CC(C)(C)CNC2=O | 8.42 |
| Nc1nc(Sc2cccs2)cc(N2CC[C@H](CO)[C@H](O)C2)n1 | 2.68 |
| Cc1ccsc1[C@@H]1CCN(C(=O)CCc2nc3ccccc3[nH]2)C[C@H]1O | -1.67 |
| CN1CCCC2(CCN(C(=O)CCn3cncn3)C2)C1=O (centres undefined) | -11 |
| CCCc1cc(C(=O)N(C)Cc2cnc3ccccc3n2)n(C)n1 | -19.3 |
| CC(C)OCCCNC(=O)CS(=O)(=O)Cc1ccc(C(C)(C)C)cc1 | 4.92 |
| CC(NC(=O)NCc1cccs1)c1ccc2c(c1)CCC(=O)N2 (centres undefined) | 5.41 |
| CCc1nc(C)c(C(=O)NCCNC(=O)Cc2cccc(F)c2)s1 | 1.98 |
| CC1COCCN1C(=O)Nc1cnc2c(cnn2C(C)C)c1 (centres undefined) | -2.21 |
| Cc1ccc(S(=O)(=O)N2CSCC2C(=O)NCC(F)(F)F)cc1C (centres undefined) | -0.855 |
| CN(C)c1ncccc1CNS(=O)(=O)c1cc(F)ccc1F | 5.67 |
| CCn1cc(NC(=O)NCCc2ccc3c(c2)OCCO3)cn1 | -7.72 |
| CCc1ccsc1C(=O)N1CCN(CC(C)O)CC1 (centres undefined) | -33.1 |
| CC(c1cccc(S(N)(=O)=O)c1)N(C)CCOC(C)(C)C (centres undefined) | -32.8 |
| NC(=O)CN1CCC(NC(=O)COc2ccc(Cl)c(Cl)c2)CC1 | -8.7 |
| CC(=O)N(Cc1noc(C)n1)C1CCN(Cc2c(C)noc2C)C1 (centres undefined) | -9.55 |
| Cc1cnn(C2CCCN(C(=O)CCCOc3ccccc3F)C2)c1 (centres undefined) | -7.52 |
| Cc1cnn(C2CCCN(C(=O)c3cn(-c4ccccc4)nn3)C2)c1 (centres undefined) | -22.1 |

| Compound | cytotoxicity at 10 µM [%] |
| --- | --- |
| CCc1nnc(CN2CCC(N3CCN(CC)C3=O)CC2)o1 | 1.52 |
| CCOc1ccc(CC(CNC(=O)c2ccco2)C(N)=O)cc1 (centres undefined) | 8.26 |
| COc1ccc(Br)c(C(=O)N2CCCC(c3nc(C)no3)C2)c1 (centres undefined) | 7.08 |
| Cc1noc(C2CCCN(C(=O)c3cncc(Br)c3)C2)n1 (centres undefined) | -1.82 |
| CCC1CCCN(CC(=O)Nc2oc(C)c3c(C)n[nH]c(=O)c23)C1 (centres undefined) | -3.66 |
| CC(=O)c1cccc(S(=O)(=O)N2CSCC2C(=O)NCC(F)(F)F)c1 (centres undefined) | 3.78 |
| Cc1ccc(-c2nc(CN3CCCC(Cn4cncn4)C3)no2)cc1 (centres undefined) | -4.86 |
| O=C1CC2(CCNCC2)C(=O)N1c1cccc(F)c1 | 1.7 |
| Cc1nnn2c1COCC(CNCc1nccs1)C2 (centres undefined) | -109 |
| CNC(=O)CN1CC[C@H]2CN(C(=O)c3ccccc3C)C[C@H]2C1 | 0.793 |
| O=C1[C@H]2CN(Cc3ccccc3)C[C@H]2CN1c1cncnc1 | -4.53 |
| c1coc(CN2CCC3(CC2)COC(COCC2CC2)C3)c1 (centres undefined) | -4.37 |
| O=C(c1cnoc1)N1CCC[C@]2(C[C@@H](Oc3ccccn3)CO2)C1 | -5.96 |
| Cn1cccc1C(=O)N1CCO[C@@H]2CN(Cc3nccs3)C[C@@H]2C1 | -103 |
| CC(C)C[C@H](N)C(=O)N1CC2(CCNCC2)c2cc(Cl)ccc21 | -8.34 |
| Cn1ccc(C(=O)NC2CCC23CCN(Cc2cnn(C)c2)CC3)c1 (centres undefined) | -146 |
| Cc1cccc(CN2C[C@H]3CCC[C@@]3(COCc3csc(C)n3)C2)n1 | 14.3 |
| O=C1C[C@H]2[C@@H](CCN2Cc2ccccn2)N1Cc1cccnc1 | 4.88 |
| NC1CCC(n2cc(C(=O)NC3COc4ccccc43)nn2)CC1 (centres undefined) | -4.8 |
| CN(C)C(=O)N1C[C@H]2CC[C@@H](C1)N(C/C=C/c1ccc(F)cc1)C2 | -0.545 |
| CCCN1C[C@@H]2CC[C@H]1CN(Cc1ccc(Cn3cccn3)cc1)C2 | -4.87 |
